# Assay results as given in ChEMBL document CHEMBL4411332, “Deciphering the Role of Intramolecular Networking in Cholic Acid-Peptide Conjugates on the Lipopolysaccharide Surface in Combating Gram-Negative Bacterial Infections” (J Med Chem, 2019).
# The source made the active and inactive calls. The rule behind the calls is not given here.
# Key:
# [1] = tested on: Escherichia coli; test: Antibacterial activity against Escherichia coli by broth dilution assay; assay type: functional
# Summary of the method: (§1)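 MIC99 by broth-dilution assay; antibacterial and culture details are in the Supporting Information.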
# [2] = tested on: Escherichia coli; test: Bactericidal activity against stationary form of Escherichia coli assessed as reduction in colony forming units by fluorescent based time-kill assay; assay type: functional, organism-based
# [3] = tested on: Escherichia coli; test: Bactericidal activity against persistent form of Escherichia coli assessed as reduction in colony forming units by fluorescent based time-kill assay; assay type: functional, organism-based
# [4] = tested on: Escherichia coli; test: Antibacterial activity against Escherichia coli isolate 6/23 infected in wound areas of BALB/c mouse assessed as reduction in colony forming units at 40 mg/kg dosed thrice daily for 4 days starting 6 hrs post infection and measured on day 5; assay type: functional, organism-based
# [5] = tested on: Klebsiella pneumoniae; test: Antibacterial activity against Klebsiella pneumoniae by broth dilution assay; assay type: functional; summary of the method: as §1
# [6] = tested on: Acinetobacter baumannii; test: Antibacterial activity against Acinetobacter baumannii by broth dilution assay; assay type: functional; summary of the method: as §1
# [7] = Binding affinity to DPH-doped model gram negative bacterial membrane (LPS/DPPE/DMPG lipids) assessed as increase in membrane fluidity by fluorescence anisotrophy
# Summary of the method: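 Vesicles of LPS, DPPE and DMPG doped with DPH were incubated with compound, and the change in DPH fluorescence anisotropy was recorded. Mean ± SD of three replicates, unpaired two-tailed t-test.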
# [8] = tested on: Lipopolysaccharide (LPS); test: Displacement of dansyl-polymyxin B from LPS of bacterial cell membrane by fluorescence spectrophotometry; conditions: Bacteria
# Summary of the method: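 Dansyl-polymyxin B–LPS complexes titrated with compound; rise in dansyl fluorescence from displacement measured. Mean ± SD of three replicates, unpaired two-tailed t-test.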
# [9] = tested on: Lipopolysaccharide (LPS); test: Binding affinity to bacterial LPS by BODIPY-LPS based fluorescence assay; conditions: Bacteria
# Summary of the method: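 BODIPY-conjugated LPS aggregates titrated with compound; fluorescence increase from aggregate disintegration recorded. Mean ± SD of three replicates, unpaired two-tailed t-test.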
# [10] = tested on: Cell membrane; test: Binding affinity to bacterial cell membrane assessed as Ka1 by SPR assay; assay type: cell membranes; conditions: Bacteria
# Summary of the method: (§2)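 Surface plasmon resonance of compound binding to bacterial membranes. K1, K2 and overall KA were calculated from the sensorgrams. Average of three replicates.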
# [11] = tested on: Cell membrane; test: Binding affinity to bacterial cell membrane assessed as Kd1 by SPR assay; assay type: cell membranes; conditions: Bacteria; summary of the method: as §2
# [12] = tested on: Cell membrane; test: Binding affinity to bacterial cell membrane assessed as K1 by SPR assay; assay type: cell membranes; conditions: Bacteria; summary of the method: as §2
# [13] = tested on: Cell membrane; test: Binding affinity to bacterial cell membrane assessed as Kd2 by SPR assay; assay type: cell membranes; conditions: Bacteria; summary of the method: as §2
# [14] = tested on: Cell membrane; test: Binding affinity to bacterial cell membrane assessed as K2 by SPR assay; assay type: cell membranes; conditions: Bacteria; summary of the method: as §2
# [15] = tested on: Cell membrane; test: Binding affinity to bacterial cell membrane assessed as KA by SPR assay; assay type: cell membranes; conditions: Bacteria; summary of the method: as §2
# [16] = tested on: Escherichia coli; test: Induction of membrane permeabilization in Escherichia coli at 8 uM after 40 mins by NPN-fluorescence based assay; assay type: organism-based; conditions: Cell membrane
# Summary of the method: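 NPN-stained E. coli incubated with compound at 8 µM; outer-membrane permeabilization followed as NPN fluorescence over time. Average of three replicates.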
# [17] = tested on: Escherichia coli; test: Induction of membrane permeabilization in Escherichia coli at 8 uM after 30 mins DiSC2-fluorescence based assay; assay type: organism-based; conditions: Cell membrane
# Summary of the method: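 DiSC2(5)-loaded E. coli treated at 8 µM; depolarization-driven fluorescence increase followed over time. Average of three replicates.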
# [18] = tested on: Escherichia coli; test: Induction of membrane permeabilization in Escherichia coli at 32 uM by propidium iodide uptake based FACS analysis; assay type: organism-based; conditions: Cell membrane
# Summary of the method: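 E. coli treated at 32 µM, PI-stained, and PI-positive cells counted by flow cytometry. Mean ± SD of four replicates, unpaired two-tailed t-test.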
# [19] = tested on: Escherichia coli; test: Induction of membrane permeabilization in Escherichia coli in presence of 1.9 to 1000 ug/ml LPS by propidium iodide uptake based FACS analysis; assay type: organism-based; conditions: Cell membrane
# Summary of the method: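 E. coli was treated with compound in the presence of graded LPS and stained with propidium iodide. The percentage of PI-positive cells was measured by flow cytometry.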
# [20] = tested on: Escherichia coli; test: Bactericidal activity against Escherichia coli assessed as reduction in colony forming units at 1 times MIC99 concentration after 6 hrs by fluorescent based time-kill assay; assay type: functional, organism-based
# [21] = tested on: Escherichia coli; test: Antibiofilm activity against Escherichia coli assessed as reduction in colony forming units after 24 hrs by crystal violet-based assay; assay type: functional, organism-based
# [22] = tested on: Escherichia coli; test: Antibiofilm activity against Escherichia coli assessed as reduction in colony forming units at 64 uM after 24 hrs by crystal violet-based assay relative to control; assay type: functional
# [23] = tested on: Escherichia coli; test: Antibiofilm activity against Escherichia coli assessed as reduction in biomass levels at 64 uM after 24 hrs by crystal violet-based assay relative to control; assay type: functional; set-up: scale not given: the % may be the effect or the level left
# Summary of the method: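 Pre-formed E. coli biofilms treated 24 h with varying doses; biomass quantified by crystal violet staining relative to untreated. Mean ± SD of three replicates, unpaired two-tailed t-test.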
# [24] = tested on: Escherichia coli; test: Antibiofilm activity against Escherichia coli assessed as reduction in biomass levels after 24 hrs by SYT09-propidium iodide based confocal microscopy; assay type: functional, organism-based
# Summary of the method: (§3)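 Treated E. coli biofilms stained with SYTO9 (all cells) and PI (dead cells) and imaged by confocal laser scanning microscopy. Biofilm thickness quantified against untreated. Mean ± SD of three replicates, unpaired two-tailed t-test.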
# [25] = tested on: Escherichia coli; test: Antibacterial activity against Escherichia coli XEN 14 infected in wound areas of BALB/C mouse assessed as reduction in bacterial load at 40 mg/kg administered thrice daily for 4 days starting 6 hrs post infection and measured on day 5 by bioluminescence imaging analysis; assay type: functional, organism-based
# [26] = tested on: Escherichia coli; test: Antibacterial activity against Escherichia coli isolate 9/44 by broth dilution assay; assay type: functional
# [27] = tested on: Escherichia coli; test: Antibacterial activity against Escherichia coli isolate 9/203 by broth dilution assay; assay type: functional
# [28] = tested on: Escherichia coli; test: Antibacterial activity against Escherichia coli isolate 6/23 by broth dilution assay; assay type: functional
# [29] = tested on: Escherichia coli; test: Antibacterial activity against Escherichia coli isolate 6/27 by broth dilution assay; assay type: functional
# [30] = tested on: Escherichia coli; test: Antibacterial activity against Escherichia coli isolate 6/38 by broth dilution assay; assay type: functional
# [31] = tested on: Acinetobacter baumannii; test: Antibacterial activity against Acinetobacter baumannii isolate 4/307 by broth dilution assay; assay type: functional
# [32] = tested on: Acinetobacter baumannii; test: Antibacterial activity against Acinetobacter baumannii isolate 1/303 by broth dilution assay; assay type: functional
# [33] = tested on: Acinetobacter baumannii; test: Antibacterial activity against Acinetobacter baumannii isolate 5/321 by broth dilution assay; assay type: functional
# [34] = tested on: Acinetobacter baumannii; test: Antibacterial activity against Acinetobacter baumannii isolate 4/202 by broth dilution assay; assay type: functional
# [35] = tested on: Acinetobacter baumannii; test: Antibacterial activity against Acinetobacter baumannii isolate 5/412 by broth dilution assay; assay type: functional
# [36] = tested on: Klebsiella pneumoniae; test: Antibacterial activity against Klebsiella pneumoniae isolate 8/407 by broth dilution assay; assay type: functional
# [37] = tested on: Klebsiella pneumoniae; test: Antibacterial activity against Klebsiella pneumoniae isolate 8/307 by broth dilution assay; assay type: functional
# [38] = tested on: Klebsiella pneumoniae; test: Antibacterial activity against Klebsiella pneumoniae isolate 7/47 by broth dilution assay; assay type: functional
# [39] = tested on: Klebsiella pneumoniae; test: Antibacterial activity against Klebsiella pneumoniae isolate 12823 by broth dilution assay; assay type: functional
# [40] = Selectivity index, ratio of HC50 for human RBC to MIC99 for Escherichia coli; assay type: toxicity; conditions: human red blood cells (RBC), read-out: Selectivity Index
# [41] = Selectivity index, ratio of IC50 for human A549 cells to MIC99 for Escherichia coli; assay type: toxicity; conditions: read-out: Selectivity Index
# [42] = Critical micellar concentration of the compound; assay type: physicochemical
# [43] = tested on: Escherichia coli; test: Induction of membrane permeabilization in Escherichia coli by SYTO9-PI staining based fluorescence microscopy; assay type: organism-based; conditions: Cell membrane
# [44] = tested on: Escherichia coli; test: Induction of cell morphology changes in Escherichia coli at 8 uM by TEM assay; assay type: functional, organism-based
# Summary of the method: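 E. coli treated at 8 µM, sampled at different times and imaged by transmission electron microscopy beside untreated cells.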
# [45] = tested on: Escherichia coli; test: Antimicrobial activity against compound-pre-treated Escherichia coli by broth dilution assay based drug resistance development assay; assay type: functional, organism-based
# Summary of the method: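 E. coli pre-treated with compound, then MIC₉₉ redetermined by broth-dilution assay in four replicates; reported as fold change in MIC₉₉ relative to starting value to assess resistance development.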
# [46] = tested on: Escherichia coli; test: Ratio of antimicrobial activity against Escherichia coli using 10^12 CFU/ml bacterial inoculum by broth dilution assay to antimicrobial activity against Escherichia coli by broth dilution assay; assay type: functional
# Summary of the method: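 MIC99 against E. coli was measured by broth dilution at a range of inoculum densities up to 10¹² CFU/mL, in four replicates. Results were expressed as fold change in MIC99 relative to the standard inoculum.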
# [47] = tested on: Escherichia coli; test: Antibiofilm activity against Escherichia coli after 24 hrs by propidium iodide uptake based FACS analysis; assay type: functional, organism-based
# [48] = tested on: Escherichia coli; test: Antibiofilm activity against Escherichia coli assessed as biofilm thickness after 24 hrs (reference value: >8 micrometer); assay type: functional; summary of the method: as §3
# [49] = tested on: Escherichia coli; test: Induction of cell membrane disruption in Escherichia coli assessed as pore network disruption by SEM assay; assay type: functional, organism-based
# [50] = tested on: Escherichia coli; test: Induction of cell membrane disruption in Escherichia coli assessed as extracellular architecture disruption by SEM assay; assay type: functional, organism-based
# [51] = tested on: Escherichia coli; test: Antibiofilm activity against Escherichia coli isolate 6/23 exposed to compound-coated catheters assessed as reduction in colony forming units incubated for 3 days; assay type: functional, organism-based
# [52] = tested on: Escherichia coli; test: Antibiofilm activity against Escherichia coli isolate 6/23 infected in BALB/c mouse implanted subcutaneously with compound treated catheters followed by infection at incision site; assay type: functional, organism-based
# [53] = tested on: Escherichia coli; test: Bactericidal activity against Escherichia coli assessed as reduction in colony forming units at 4 times MIC99 concentration after 90 mins by fluorescent based time-kill assay
smiles,measurement,setting,value
CC(C)C[C@H](N)C(=O)NCC(=O)O[C@@H]1CC[C@@]2(C)[C@@H](C1)C[C@@H](OC(=O)CNC(=O)[C@@H](N)CC(C)C)[C@@H]1[C@@H]2C[C@H](OC(=O)CNC(=O)[C@@H](N)CC(C)C)[C@]2(C)[C@@H]([C@H](C)CCC(=O)OCc3ccccc3)CC[C@@H]12,MIC99,[1],8 to 128 µM
CC1(C)S[C@@H]2[C@H](NC(=O)[C@H](N)c3ccccc3)C(=O)N2[C@H]1C(=O)O,Activity,[2],inactive
same,Activity,[3],inactive
same,Activity,[4],inactive
CC(C)[C@H](N)C(=O)NCC(=O)O[C@@H]1CC[C@@]2(C)[C@@H](C1)C[C@@H](OC(=O)CNC(=O)[C@@H](N)C(C)C)[C@@H]1[C@@H]2C[C@H](OC(=O)CNC(=O)[C@@H](N)C(C)C)[C@]2(C)[C@@H]([C@H](C)CCC(=O)OCc3ccccc3)CC[C@@H]12.Cl.Cl.Cl,MIC99,[1],8 µM
same,MIC99,[5],16 µM
same,MIC99,[6],16 µM
same,Activity,[7],Active
same,inhibition,[8],Active
same,Activity,[9],Active
same,K,[10],2.41 ×10⁴ /Ms
same,K,[11],6 ×10⁻² /s
same,K,[12],4.06 ×10⁵ /M
same,K,[13],4.19 ×10⁻⁵ /s
same,K,[14],2.39 ×10² /M
same,KA,[15],9.6 ×10⁷ /M
same,Activity,[16],Active
same,Activity,[17],Active
same,Activity,[18],Active
same,Activity,[19],inactive
same,Activity,[20],inactive
same,Activity,[2],Active
same,Activity,[3],Active
same,Activity,[21],Dose-dependent effect
same,log(activity),[22],8
same,Activity,[23],90%
same,Activity,[24],Active
same,Activity,[4],Active
same,Activity,[25],Active
same,MIC99,[26],8 µM
same,MIC99,[27],8 µM
same,MIC99,[28],8 µM
same,MIC99,[29],4 µM
same,MIC99,[30],4 µM
same,MIC99,[31],16 µM
same,MIC99,[32],16 µM
same,MIC99,[33],4 µM
same,MIC99,[34],8 µM
same,MIC99,[35],4 µM
same,MIC99,[36],8 µM
same,MIC99,[37],8 µM
same,MIC99,[38],4 µM
same,MIC99,[39],8 µM
same,selectivity ratio,[40],6 to 7
same,selectivity ratio,[41],6 to 7
same,CMC,[42],> 100 µM
same,Activity,[43],Active
same,Activity,[44],Active
same,Activity,[45],Active
same,Ratio,[46],2
same,Activity,[47],Active
same,Activity,[48],3 um
same,Activity,[49],Active
same,Activity,[50],Active
same,Activity,[51],Active
same,Activity,[52],Active
same,Activity,[53],Active
